Laboratory results taken from ChEMBL document CHEMBL1629456, “ApoA-I mimetic peptides promote pre-β HDL formation in vivo causing remodeling of HDL and triglyceride accumulation at higher dose” (Bioorg Med Chem, 2010).
pEC50, pIC50: −log10 of the molar value. Activity calls are given as the source filed them. No cut-off for these calls is given here. Where a SMILES comes first, the peptide text is derived from it. [ ]: non-standard residue; d: D form. dGly(6-heptenyl) = C=CCCCCC[C@@H](N)C(=O)O; Ala(5-hexenyl) = C=CCCCCC[C@H](N)C(=O)O; Gly(octyl) = CCCCCCCC[C@H](N)C(=O)O

Columns and labels:
[1] = system: Mus musculus; assay: Effect on triglyceride level in C57/BL6 mouse at 20 mg/kg, sc after 1 hr; assay type: functional, organism-based; set-up: dose 20 mg/kg; settings: C57Bl/6
Procedure, shortened: (§1)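 Male C57Bl/6 mice (≥12 weeks, chow-fed) given peptide subcutaneously in 50 mM mannitol/PBS vehicle. Serum was collected by cardiac puncture at 1 or 3 h, clotted 1 h at room temperature and spun at 10,000g. Serum triglyceride was measured by enzymatic colorimetric assay, with 3–5 animals per dose and time point.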

[2] = system: Mus musculus; assay: Effect on triglyceride level in C57/BL6 mouse at 20 mg/kg, sc after 3 hrs; assay type: functional, organism-based; set-up: dose 20 mg/kg; settings: C57Bl/6; procedure, shortened: as §1
[3] = system: Mus musculus; assay: Effect on triglyceride level in C57/BL6 mouse at 60 mg/kg, sc after 1 hr; assay type: functional, organism-based; set-up: dose 60 mg/kg; settings: C57Bl/6; procedure, shortened: as §1
[4] = Plasma concentration in C57/BL6 mouse at 60 mg/kg, sc after 3 hrs; assay type: ADME, organism-based, C57Bl/6; set-up: dose 60 mg/kg, route subcutaneous
Procedure, shortened: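 Male C57Bl/6 mice were dosed subcutaneously with peptide in 50 mM mannitol/PBS. Serum was taken by cardiac puncture, and peptide was measured by LC–MS/MS after acetonitrile protein precipitation.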

[5] = biological target: Lipoprotein lipase (Bos taurus) (UniProt P11151); assay: Inhibition of Lipoprotein lipase in vitro
[6] = biological target: Phospholipid-transporting ATPase ABCA1 (Mus musculus, UniProt P41233); assay: Induction of ABCA1-mediated [3H]cholesterol efflux in mouse RAW 264.7 macrophages after 24 hrs
Phospholipid-transporting ATPase ABCA1, sequence (P41233 whole entry): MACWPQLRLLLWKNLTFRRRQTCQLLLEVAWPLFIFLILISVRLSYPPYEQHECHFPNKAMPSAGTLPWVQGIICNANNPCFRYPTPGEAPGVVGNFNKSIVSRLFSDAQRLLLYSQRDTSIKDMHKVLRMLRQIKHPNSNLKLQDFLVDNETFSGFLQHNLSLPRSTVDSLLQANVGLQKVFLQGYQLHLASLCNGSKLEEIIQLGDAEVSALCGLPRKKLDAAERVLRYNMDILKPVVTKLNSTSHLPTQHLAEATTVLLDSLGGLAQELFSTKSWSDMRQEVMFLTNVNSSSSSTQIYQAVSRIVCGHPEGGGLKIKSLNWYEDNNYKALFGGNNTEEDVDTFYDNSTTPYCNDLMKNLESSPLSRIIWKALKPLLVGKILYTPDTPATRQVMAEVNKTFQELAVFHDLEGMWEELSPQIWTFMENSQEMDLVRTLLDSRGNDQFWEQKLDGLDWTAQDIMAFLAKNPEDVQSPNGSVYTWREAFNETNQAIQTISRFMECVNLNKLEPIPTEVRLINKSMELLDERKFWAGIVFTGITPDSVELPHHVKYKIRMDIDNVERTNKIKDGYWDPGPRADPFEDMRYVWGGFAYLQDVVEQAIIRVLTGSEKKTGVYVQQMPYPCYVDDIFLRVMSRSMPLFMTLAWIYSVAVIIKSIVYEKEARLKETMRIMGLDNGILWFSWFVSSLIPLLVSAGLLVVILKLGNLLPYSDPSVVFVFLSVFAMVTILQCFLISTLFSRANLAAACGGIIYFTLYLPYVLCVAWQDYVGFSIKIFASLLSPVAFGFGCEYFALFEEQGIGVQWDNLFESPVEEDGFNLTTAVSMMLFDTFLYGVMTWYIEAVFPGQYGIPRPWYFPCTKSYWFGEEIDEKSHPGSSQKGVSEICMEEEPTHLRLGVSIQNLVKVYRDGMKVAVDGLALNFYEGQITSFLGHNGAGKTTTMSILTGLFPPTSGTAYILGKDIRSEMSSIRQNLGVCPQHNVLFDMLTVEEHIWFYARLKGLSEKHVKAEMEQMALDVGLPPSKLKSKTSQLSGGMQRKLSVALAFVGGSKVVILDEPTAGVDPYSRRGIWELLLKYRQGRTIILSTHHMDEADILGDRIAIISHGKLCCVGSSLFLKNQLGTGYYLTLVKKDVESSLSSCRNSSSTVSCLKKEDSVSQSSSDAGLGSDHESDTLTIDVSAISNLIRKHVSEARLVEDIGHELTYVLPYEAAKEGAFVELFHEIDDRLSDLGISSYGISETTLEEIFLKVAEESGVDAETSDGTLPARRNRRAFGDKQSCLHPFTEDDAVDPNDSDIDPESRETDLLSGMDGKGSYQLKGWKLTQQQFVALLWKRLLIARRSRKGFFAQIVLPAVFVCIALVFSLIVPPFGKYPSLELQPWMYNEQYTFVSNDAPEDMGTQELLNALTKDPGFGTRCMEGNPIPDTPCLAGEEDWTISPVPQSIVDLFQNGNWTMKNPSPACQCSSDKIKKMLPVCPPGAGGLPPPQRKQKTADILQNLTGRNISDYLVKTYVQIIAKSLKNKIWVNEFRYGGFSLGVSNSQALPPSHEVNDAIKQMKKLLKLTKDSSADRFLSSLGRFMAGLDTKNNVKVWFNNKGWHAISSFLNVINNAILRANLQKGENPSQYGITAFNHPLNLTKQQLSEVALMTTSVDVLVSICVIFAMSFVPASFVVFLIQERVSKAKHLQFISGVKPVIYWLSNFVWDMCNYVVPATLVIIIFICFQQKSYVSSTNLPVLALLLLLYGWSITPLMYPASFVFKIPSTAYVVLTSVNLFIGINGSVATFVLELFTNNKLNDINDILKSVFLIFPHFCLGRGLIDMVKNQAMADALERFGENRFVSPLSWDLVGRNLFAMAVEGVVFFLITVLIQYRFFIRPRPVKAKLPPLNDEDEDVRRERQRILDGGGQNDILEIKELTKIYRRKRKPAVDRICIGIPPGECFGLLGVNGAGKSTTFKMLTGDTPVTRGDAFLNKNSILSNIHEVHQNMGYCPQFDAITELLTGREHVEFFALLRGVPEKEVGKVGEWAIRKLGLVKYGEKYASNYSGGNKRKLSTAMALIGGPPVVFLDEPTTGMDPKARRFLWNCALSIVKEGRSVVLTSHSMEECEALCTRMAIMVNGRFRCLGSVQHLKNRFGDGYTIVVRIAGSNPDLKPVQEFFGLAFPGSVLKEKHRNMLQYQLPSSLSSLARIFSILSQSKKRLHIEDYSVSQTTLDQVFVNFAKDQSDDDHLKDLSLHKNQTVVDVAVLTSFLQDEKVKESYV

[7] = system: Plasma; assay: Induction of pre-beta HDL formation in human plasma after 2 hrs by ELISA; assay type: functional, cell-free
Procedure, shortened: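 Increasing peptide concentrations were incubated with normal human plasma at 37 °C for 2 h. Pre-β HDL was quantified by a commercial human pre-β HDL ELISA.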

[8] = species on record: Mus musculus; assay: Induction of pre-beta HDL formation in C57/BL6 mouse plasma at 0.25 mg/ml after 2 hrs by FPLC; assay type: functional; settings: C57Bl/6
Procedure, shortened: (§2)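 Peptide was added to C57Bl/6 mouse plasma (final 0.25 mg/ml) or human plasma (final 0.5 mg/ml) and incubated at 37 °C. Lipoproteins were fractionated by Superose 6 FPLC in PBS pH 7.4 with 1 mM EDTA. Cholesterol was measured by enzymatic colorimetry and peptide by LC–MS against an internal standard.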

[9] = system: Plasma; assay: Induction of pre-beta HDL formation in human plasma at 0.5 mg/ml after 2 hrs by FPLC; assay type: functional, cell-free; procedure, shortened: as §2
[10] = system: Plasma; assay: Induction of pre-beta HDL formation in mouse plasma after 2 hrs by ELISA; assay type: functional, cell-free
[11] = system: Mus musculus; assay: Induction of pre-beta HDL formation in apoe deficient mouse assessed as increase in circulating pre-beta HDL at 60 mg/kg, sc after 2 hrs by FPLC; assay type: functional, organism-based; set-up: dose 60 mg/kg; settings: TDE = time-dependent effect
[12] = biological target: Phospholipid-transporting ATPase ABCA1 (Mus musculus) (UniProt P41233); assay: Induction of ABCA1-mediated [3H]cholesterol efflux in mouse J774 macrophages; settings: TDE = time-dependent effect
Phospholipid-transporting ATPase ABCA1 (Mus musculus), sequence (P41233 whole entry): as above
Procedure, shortened: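 Ex vivo serum efflux. J774 macrophages were labeled with [3H]cholesterol for 24 h, then equilibrated 18 h in 0.2% BSA, with or without cpt-cAMP. Cells were incubated 4 h at 37 °C with 2% serum from peptide-dosed apoe-/- mice (60 mg/kg sc). Fractional efflux was media [3H] over total at time zero; ABCA1-dependent efflux = cAMP-treated minus untreated.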

[13] = system: Mus musculus; assay: Induction of hypertriglyceridemia in C57/BL6 mouse at 30 mg/kg, sc by FPLC; assay type: functional, organism-based; set-up: dose 30 mg/kg; settings: C57Bl/6
Procedure, shortened: (§3)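 Male C57Bl/6 mice (≥12 weeks, chow-fed) dosed subcutaneously with peptide in vehicle (50 mM mannitol in PBS); serum collected by cardiac puncture at time points post-dose. Serum was pooled (three animals per pool), given protease and lipase inhibitors, filtered, and fractionated by Superose 6 FPLC in PBS pH 7.4 with 1 mM EDTA at 0.2 ml/min. Cholesterol and triglyceride in fractions were measured by enzymatic colorimetry.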

[14] = system: Mus musculus; assay: Induction of hypertriglyceridemia in C57/BL6 mouse at 100 mg/kg, sc by FPLC; assay type: functional, organism-based; set-up: dose 100 mg/kg; settings: C57Bl/6; procedure, shortened: as §3
[15] = system: Mus musculus; assay: Increase in VLDL cholesterol level in C57/BL6 mouse at 30 mg/kg, sc by FPLC; assay type: functional, organism-based; set-up: dose 30 mg/kg; settings: C57Bl/6; procedure, shortened: as §3
[16] = system: Mus musculus; assay: Increase in VLDL cholesterol level in C57/BL6 mouse at 100 mg/kg, sc by FPLC; assay type: functional, organism-based; set-up: dose 100 mg/kg; settings: C57Bl/6; procedure, shortened: as §3
[17] = system: Mus musculus; assay: Increase in VLDL triglyceride level in C57/BL6 mouse at 30 mg/kg, sc by FPLC; assay type: functional, organism-based; set-up: dose 30 mg/kg; settings: C57Bl/6; procedure, shortened: as §3
[18] = system: Mus musculus; assay: Increase in VLDL triglyceride level in C57/BL6 mouse at 100 mg/kg, sc by FPLC; assay type: functional, organism-based; set-up: dose 100 mg/kg; settings: C57Bl/6; procedure, shortened: as §3
[19] = system: Mus musculus; assay: Effect on TG content in HDL in C57/BL6 mouse at 30 mg/kg, sc after 24 hrs by FPLC; assay type: functional, organism-based; set-up: dose 30 mg/kg; settings: C57Bl/6; procedure, shortened: as §3
[20] = system: Mus musculus; assay: Effect on TG content of HDL in C57/BL6 mouse at 100 mg/kg, sc after 24 hrs by FPLC; assay type: functional, organism-based; set-up: dose 100 mg/kg; settings: C57Bl/6; procedure, shortened: as §3
[21] = system: Mus musculus; assay: Decrease in HDL cholesterol level in C57/BL6 mouse at 30 mg/kg, sc after 24 hrs by FPLC; assay type: functional, organism-based; set-up: dose 30 mg/kg; settings: C57Bl/6; procedure, shortened: as §3
[22] = system: Mus musculus; assay: Decrease in HDL cholesterol level in C57/BL6 mouse at 100 mg/kg, sc after 24 hrs by FPLC; assay type: functional, organism-based; set-up: dose 100 mg/kg; settings: C57Bl/6; procedure, shortened: as §3

Row | concentration at 3 h [4] [µM] | pIC50 [5] | pEC50 [6] | Compound | Activity [1] | Activity [2] | Activity [3] | Activity [7] | also measured
1 | 55 | 4.68 | 6.05 | C=CCCCCC[C@H](NC(=O)[C@H](CCC(=O)O)NC(=O)[C@H](CC(N)=O)NC(=O)[C@H](CC(C)C)NC(=O)[C@H](CCCCN)NC(=O)[C@H](CCC(=O)O)NC(=O)[C@H](CCCNC(=N)N)NC(=O)[C@@H](CCCCCC=C)NC(=O)[C@H](CCC(=O)O)NC(=O)[C@H](CC(=O)O)NC(=O)[C@H](CC(C)C)NC(=O)[C@H](CCCCCC=C)NC(=O)[C@@H]1CCCN1C(C)=O)C(=O)N[C@@H](CC(C)C)C(=O)N[C@@H](CCC(=O)O)C(=O)N[C@@H](C)C(=O)N[C@@H](CC(C)C)C(=O)N[C@@H](CCCCN)C(=O)N[C@@H](CCC(N)=O)C(=O)N[C@@H](CCCCN)C(=O)N[C@@H](CC(C)C)C(=O)N[C@@H](CCCCN)C(N)=O (Ac-P[Ala(5-hexenyl)]LDE[dGly(6-heptenyl)]REKLNE[Ala(5-hexenyl)]LEALKQKLK-NH2) | inactive | inactive | inactive | – | –
2 | 124 | 4.22 | 6.40 | C=CCCCCC[C@H](NC(=O)[C@H](CCC(=O)O)NC(=O)[C@H](CC(N)=O)NC(=O)[C@H](CC(C)C)NC(=O)[C@H](CCCCN)NC(=O)[C@H](CCC(=O)O)NC(=O)[C@H](CCCNC(=N)N)NC(=O)[C@H](CCCCCC=C)NC(=O)[C@H](CCC(=O)O)NC(=O)[C@H](CC(=O)O)NC(=O)[C@H](CC(C)C)NC(=O)[C@@H](NC(=O)[C@@H]1CCCN1C(C)=O)C(C)C)C(=O)N[C@@H](CC(C)C)C(=O)N[C@@H](CCC(=O)O)C(=O)N[C@@H](C)C(=O)N[C@@H](CC(C)C)C(=O)N[C@@H](CCCCN)C(=O)N[C@@H](CCC(N)=O)C(=O)N[C@@H](CCCCN)C(=O)N[C@@H](CC(C)C)C(=O)N[C@@H](CCCCN)C(N)=O (Ac-PVLDE[Ala(5-hexenyl)]REKLNE[Ala(5-hexenyl)]LEALKQKLK-NH2) | inactive | inactive | inactive | Dose-dependent effect | Activity [8]: Active; Activity [9]: Active; Activity [10]: Dose-dependent effect; Activity [11]: tde; Activity [12]: tde; Activity [13]: inactive; Activity [14]: Active; Activity [15]: Active; Activity [16]: Active; Activity [17]: Active; Activity [18]: Active; Activity [19]: inactive; Activity [20]: inactive; Activity [21]: Active; Activity [22]: Active
3 | – | 4.06 | – | CCCCCCCC[C@H](NC(=O)[C@H](CCC(=O)O)NC(=O)[C@H](CC(N)=O)NC(=O)[C@H](CC(C)C)NC(=O)[C@H](CCCCN)NC(=O)[C@H](CCC(=O)O)NC(=O)[C@H](CCCNC(=N)N)NC(=O)[C@H](Cc1ccccc1)NC(=O)[C@H](CCC(=O)O)NC(=O)[C@H](CC(=O)O)NC(=O)[C@H](CC(C)C)NC(=O)[C@@H](NC(=O)[C@@H]1CCCN1C(C)=O)C(C)C)C(=O)N[C@@H](CC(C)C)C(=O)N[C@@H](CCC(=O)O)C(=O)N[C@@H](C)C(=O)N[C@@H](CC(C)C)C(=O)N[C@@H](CCCCN)C(=O)N[C@@H](CCC(N)=O)C(=O)N[C@@H](CCCCN)C(=O)N[C@@H](CC(C)C)C(=O)N[C@@H](CCCCN)C(N)=O (Ac-PVLDEFREKLNE[Gly(octyl)]LEALKQKLK-NH2) | inactive | inactive | inactive | Dose-dependent effect | –
